How the values were obtained:
[1] = folding enthalpy; higher = less favourable; fluorescence melt of hairpins on a sequencing array, two-state fit; details: sodium 0.088 M
Summary of the method: (§1)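 Two-state fits, bootstrapped, provided melting temperature and folding enthalpy from Cy3 fluorescence normalised to pre-quench Cy3 and to control constructs. Library hairpins with annealed Cy3 and quencher oligos were imaged on a sequenced MiSeq flow cell in 50 mM Na-HEPES pH 8.0, 25 mM NaCl, at 2.5 °C intervals up to 60 °C. Four replicates were combined with inverse-variance weighting. A 9.35 °C upward shift was applied to fitted temperatures to match UV melts.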

[2] = melting temperature; fluorescence melt of hairpins on a sequencing array, two-state fit, raised by 9.35 °C to match UV melts; details: sodium 0.088 M
Summary of the method: as §1

Row | Sequence | folding enthalpy [1] | Tm [2]
1 | GAAACCGGAAACGGCTTC (((.(((....))).))) | -23.6 kcal/mol | 42 °C
2 | GCTGACTCGAAAGAGAGC (((..(((....)))))) | -14.6 kcal/mol | 31.6 °C
3 | GTCGTCGAAAGACCTGAC ((((((....)))..))) | -14.7 kcal/mol | 31.7 °C
4 | GGCGGCGAAAGCCGCGCC ((((((....)))..))) | -6.34 kcal/mol | 68 °C
5 | GATCGCACCAGCGATC ((((((....)))))) | -31.2 kcal/mol | 69.3 °C
6 | GAAAGCCGAAAGGCGTTC (((.(((....))).))) | -12.3 kcal/mol | 52.3 °C
7 | GGCTAGGGAAACCTGGTC (.(.(((....))).).) | -30.6 kcal/mol | 35.5 °C
8 | GTCAAAGGAAACTTCGAC (((.(((....))).))) | -19.4 kcal/mol | 31.1 °C
9 | GATTACGAAAGTAATATC ((((((....)))..))) | -22.1 kcal/mol | 38.6 °C
10 | GCGGATACCCGC ((((....)))) | -24.3 kcal/mol | 54.2 °C
11 | GCGTAATACGC ((((...)))) | -18.7 kcal/mol | 51.9 °C
12 | GATCCCGGAAACGGGGTC ((.((((....)))).)) | -25.8 kcal/mol | 57.6 °C
13 | CGTGGCGGAAACGCACG (((.(((....)))))) | -26.5 kcal/mol | 53.7 °C
14 | GATCCTCGAAAGGATC ((((((....)))))) | -37.2 kcal/mol | 50.4 °C
15 | GATCTCATCAGAGATC ((((((....)))))) | -35.2 kcal/mol | 55.6 °C
16 | GAGCGGCGAAAGCCCCTC (((.(((....))).))) | -14.1 kcal/mol | 46.7 °C
17 | GCAGTAGCGAAAGCTTGC (((..(((....)))))) | -17.8 kcal/mol | 45 °C
18 | GATCTCACAGAGATC ((((((...)))))) | -39.3 kcal/mol | 56.1 °C
19 | GATCGACAAATCGATC ((((((....)))))) | -31.2 kcal/mol | 48.1 °C
20 | GTACTGGGAAACCAGCAC ((.((((....)))).)) | -20.4 kcal/mol | 42.3 °C
21 | GTCCCACGAAAGTGGAC (((.(((....)))))) | -13.1 kcal/mol | 49.9 °C
22 | GTTAGCCGAAAGGCAAC (((.(((....)))))) | -13.5 kcal/mol | 49.3 °C
23 | GTGAGCGAAAGCTGTCAC ((((((....)))..))) | -14.3 kcal/mol | 40.2 °C

Row | Sequence | folding enthalpy [1] | Tm [2]
24 | GAATTTGGAAACAAGTTC (((.(((....))).))) | -28.8 kcal/mol | 33.8 °C
25 | GATAAGCGAAAGCTCATC (((.(((....))).))) | -15.9 kcal/mol | 33.8 °C
26 | GTGATCGAAAGATAACAC ((((((....)))..))) | -23.6 kcal/mol | 34.5 °C
27 | GTACTAGGAAACTAGCAC ((.((((....)))).)) | -22.1 kcal/mol | 32.2 °C
28 | GCAGACGAAAGTCATTGC ((((((....)))..))) | -16.5 kcal/mol | 37.1 °C
29 | GGAACTGGAAACAGCTCC (((.(((....))).))) | -28.5 kcal/mol | 42.5 °C
30 | GGTCAATCGAAAGATACC (((..(((....)))))) | -13.3 kcal/mol | 26.9 °C
31 | GGAATTCGAAAGAACTCC (((.(((....))).))) | -28.1 kcal/mol | 36.4 °C
32 | GTTCATGGAAACATGAAC (((((((....))))))) | -49.9 kcal/mol | 58.2 °C
33 | GATGGTGAAAACCATC ((((((....)))))) | -36.5 kcal/mol | 57.8 °C
34 | GCTAAAGAAATTTAGC ((((((....)))))) | -28.8 kcal/mol | 41.7 °C
35 | GGAATCGGAAACGATCCC ((.((((....)))).)) | -25.9 kcal/mol | 45.5 °C
36 | GAGCCAGGAAACCGGCTC (((((.(....).))))) | -37.5 kcal/mol | 56.6 °C
37 | GATGGTGGAAACGCCATC (((((.(....).))))) | -44.2 kcal/mol | 53.4 °C
38 | GCGACGTCTCGC ((((....)))) | -13.3 kcal/mol | 54.2 °C
39 | GGTTGCGAAAGCAGTACC ((((((....)))..))) | -16.9 kcal/mol | 43.3 °C
40 | GATCTTGAATAAGATC ((((((....)))))) | -31.9 kcal/mol | 49.3 °C
41 | GCGTCGCGAAAGCTCCGC (((..((....))..))) | -21.1 kcal/mol | 46.8 °C
42 | GGTATGGAAACATACC ((((((....)))))) | -41.9 kcal/mol | 53.4 °C
43 | GGCCTCGGAAACAAGGCC (((((.(....).))))) | -34.5 kcal/mol | 51.9 °C
44 | GAGCACGAAAGTGTTCTC ((((((....)))..))) | -25.5 kcal/mol | 52.1 °C
45 | GGGTACGCGAAAGCGCCC (((..(((....)))))) | -16.3 kcal/mol | 47.2 °C
46 | GACCTGGGAAACCAAGTC (((.(((....))).))) | -29.7 kcal/mol | 33.4 °C

Row | Sequence | folding enthalpy [1] | Tm [2]
47 | CGGTCGGAAACGAGACCG ((((((....)))..))) | -38.6 kcal/mol | 49.9 °C
48 | GTTACAGCGAAAGCTAAC (((..(((....)))))) | -11.1 kcal/mol | 28.2 °C
49 | GCCTCGCGAAAGCTAGGC ((((.((....)).)))) | -33 kcal/mol | 65.2 °C
50 | CGTGTTCGGAAACGAACG (((..(((....)))))) | -8.25 kcal/mol | 42.1 °C
51 | CGGACCCGGAAACGGCCG (((..(((....)))))) | -18.8 kcal/mol | 38.9 °C
52 | GCCTTGCGAAAGCTGGGC (((..((....))..))) | -25.9 kcal/mol | 62.6 °C
53 | GATCGTGTCACGATC ((((((...)))))) | -38.2 kcal/mol | 59.3 °C
54 | GATCATACCAATGATC ((((((....)))))) | -39.4 kcal/mol | 48.4 °C
55 | GCGCTGCGAAAGCCGGGC ((.(.((....)).).)) | -20.5 kcal/mol | 50.9 °C
56 | GGCCGACGAAAGTCGCC (((.(((....)))))) | -14.4 kcal/mol | 60.2 °C
57 | GTCTTAGCGAAAGCTGAC (((..(((....)))))) | -14.9 kcal/mol | 39 °C
58 | GCCACTGGAAACAGTAGC ((.((((....)))).)) | -27.7 kcal/mol | 40.5 °C
59 | GATCCTTGGGAGGATC ((((((....)))))) | -43.2 kcal/mol | 53.2 °C
60 | GATCCGCTAACGGATC ((((((....)))))) | -37.2 kcal/mol | 58.8 °C
61 | GATCCTTACGAGGATC ((((((....)))))) | -39.9 kcal/mol | 53.2 °C
62 | GATCGGTCCACCGATC ((((((....)))))) | -50 kcal/mol | 60.9 °C
63 | GCGATAGGAAACTATTGC ((.((((....)))).)) | -38.8 kcal/mol | 45.6 °C
64 | GGCTAGGGAAACTTGGCC (((.(.(....).).))) | -25.9 kcal/mol | 40.6 °C
65 | GGGCTAGGAAACTAGTCC ((.((((....)))).)) | -37.6 kcal/mol | 52.4 °C
66 | GTCCTCGGAAACGAAGAC (((.(((....))).))) | -26 kcal/mol | 38 °C
67 | GTCGTGGGAAACTACGAC (((((.(....).))))) | -37.3 kcal/mol | 53.9 °C
68 | GCGCAGGGAAACCTACGC (((.(((....))).))) | -39.9 kcal/mol | 50.1 °C
69 | GATCTCTACGGAGATC ((((((....)))))) | -36 kcal/mol | 55.6 °C

— the array DNA melting data of Ke et al. (doi:10.1101/2024.01.08.574731)
